From PMC6039199 (Clinical and Translational Science, 2018)
“And” between values parts separate entries of the source, which are not always exact repeats. Identical values can stand only once. “Also recorded” adds a separate entry of the source. Like-named read-outs stand apart in the source and are kept apart here. Marks after values point to notes of the source that are not given here. Blank lines part the entries; values can stand above or below the compound they belong to.

Columns and labels:
[1] = type: in vivo, human; conditions: for AUCinf(dn), adjusted least squares geometric mean: N = 8, mixed-effects model; for t1/2 / half-life: arithmetic mean ± SD
Procedure, shortened: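 In period 1, after an overnight fast of at least 8 h, subjects received 15 mg oral unlabeled drug. A 100 μg 14C i.v. microdose (~400 nCi) was infused over ~5 min, ending 1 h post oral dose. Plasma 14C drug was measured by HPLC-AMS and unlabeled drug by HPLC-MS/MS (LLOQ 0.5 ng/mL). Noncompartmental AUClast used linear-log trapezoids and AUCinf = AUClast + Clast*/kel, normalized to the actual dose. F = ratio of adjusted geometric means, from a mixed-effects model on ln AUCinf with 90% CI.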

[2] = type: in vivo, human; conditions: for 14C_Total(dn) (14C_Total in dpm/radioactivity dose in dpm), geometric mean: N = 6; for 14C-Total urinary excretion: mean (%CV)
Procedure, shortened: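 Period 1 was the i.v. 14C microdose. In period 2, after at least 11 days washout and a fast of at least 8 h, subjects took 15 mg oral unlabeled drug (three 5-mg tablets), then a 100 μg oral 14C solution (~400 nCi) with ~240 mL water. Urine 0–96 h was assayed for 14C by AMS, summed as concentration × volume, then normalized to the administered dpm. That dose came from LSC of the solution and syringe weight. Fa = oral/i.v. geometric mean ratio, plus a mixed-effects model using all data.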

[3] = Safety and tolerability assessments in the microtracer study; type: in vivo, human; conditions: for Adverse events: N = 8
Procedure, shortened: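 Eight healthy adult men, fasted at least 8 h overnight, received the test compound orally plus an i.v. 14C microtracer (period 1), then oral unlabeled drug plus oral 14C microtracer (period 2). Monitoring covered adverse events, vital signs, ECGs and laboratory tests from screening through the study. A telephone follow-up for adverse events was made 14 ± 3 days after the last dose.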

[4] = dose range of 0.5–300 mg, fasting state; cited from earlier work
[5] = cited from earlier work
[6] = rats; cited from earlier work
[7] = dogs; cited from earlier work
Caco‐2 cells = conditions: cited from earlier work
[8] = ref data on file; cited from earlier work
[9] = 15 mg oral unlabeled, dose-normalized to 1 mg, geometric mean (geometric %CV)
[10] = 100 μg i.v. 14C, geometric mean (geometric %CV)

AUCinf(dn), adjusted least squares geometric mean ([1]; 15 mg oral unlabeled (Test)): 93.16 ng·h/mL/mg
Time quantifiable in plasma postdose ([1]; 15 mg oral unlabeled, HPLC-MS/MS, LLOQ 0.5 ng/mL): 72 h
t1/2 ([1]; 15 mg oral unlabeled, listed as Unlabeled ertugliflozin): 14.04 ± 2.17 h
AUCinf(dn) [1, 9]: 93.16 (13) ng·h/mL/mg
Cmax(dn) [1, 9]: 17.09 (14) ng/mL/mg
CL/F ([1]; 15 mg oral unlabeled, geometric mean (geometric %CV)): 178.7 mL/min
Permeability classification ([1]; based on F and Fa ∼100%): highly permeable
Vd ([1]; human, plasma, iv, 100 ug): 85.5 L
clearance ([1]; human, plasma, iv, 100 ug): 187 mL/min
half-life ([1]; human, plasma, iv, 100 ug, t1/2, 100 μg i.v. 14C): 8.1 h
AUC(0-inf) ([1]; human, plasma, po, 15 mg): 1.4 µg·h/mL
AUC(0-t) ([1]; human, plasma, po, 15 mg): 1.38 µg·h/mL
Cmax ([1]; human, plasma, po, 15 mg): 0.256 µg/mL
Vd/F ([1]; human, plasma, po, 15 mg): 215 L
half-life ([1]; human, plasma, po, 15 mg, t1/2, 15 mg oral unlabeled): 14 h
Absolute oral bioavailability F: Ratio (Test/Reference) of adjusted means ([1]; oral 15 mg vs i.v. 14C 100 μg, fasted, N = 8): 105% and 104.73%
Fraction absorbed Fa: geometric mean ratio (90% CI), mixed-effects model ([2]; all available data (N = 8 oral; N = 6 i.v.)): 110%
14C_Total(dn) (14C_Total in dpm/radioactivity dose in dpm), geometric mean ([2]; oral (Test, period 2), urine 0–96 h): 0.432
Fraction absorbed Fa: ratio (Test/Reference) of geometric means ([2]; six subjects with complete urine data for both treatments, fasted): 111% and 110.71%
Compound: CCOc1ccc(Cc2cc([C@]34OC[C@](CO)(O3)[C@@H](O)[C@H](O)[C@H]4O)ccc2Cl)cc1 [ertugliflozin]
Oral absorption ([2]; fasted conditions): complete; also recorded: completely absorbed
Tolerability ([3]; following i.v. and oral administration, healthy men): well tolerated
Adverse events ([3]; period 1 (i.v. administration)): Three subjects experienced three AEs (back pain and two episodes of headache)
Adverse events ([3]; period 2 (oral administration)): one subject experienced one AE (nasal congestion)
Dose proportionality in exposure (AUC and Cmax) [4]: dose proportionality in exposure
Principal biotransformation pathway ([5]; humans): glucuronidation
Renal excretion of unchanged ertugliflozin ([5]; single 25-mg oral 14C dose, healthy male subjects): 1.5%
Human fraction of dose absorbed (Fa) from mean urinary 14C recovery ([5]; single 25-mg oral 14C dose): at least 50%
Estimated Fa [6]: ~75%
Estimated Fa [7]: ~100%
BA/AB ratio (Caco‐2 cells; Caco-2): 2.1
Permeability coefficient (Caco‐2 cells; apical (A) to basolateral (B) direction): 41 nm/s
Solubility classification [8]: highly soluble
Solubility of 15 mg in 250 mL aqueous media [8]: completely soluble

AUCinf(dn), adjusted least squares geometric mean ([1]; 100 μg i.v. 14C (Reference)): 88.96 ng·h/mL/mg
AUCinf ([1]; 100 μg i.v. 14C microdose, period 1, N = 8, geometric mean (geometric %CV)): 8.477 (15) ng·h/mL
Time quantifiable in plasma postdose ([1]; 100 μg i.v. 14C microdose, HPLC-AMS, LLOQ 20.4 pg/mL): ~24 h
Tmax ([1]; 100 μg i.v. 14C, 5-min infusion, relative to infusion start, median (range)): 0.083 (0.083–0.100) h
t1/2 ([1]; 100 μg i.v. 14C): 8.098 ± 2.248 h
Cmax(dn) ([1]; 100 μg i.v. 14C, dose-normalized to 1 mg, geometric mean (geometric %CV)): 89.34 ^b (32) ng/mL/mg
AUClast [1, 10]: 7.859 (14) ng·h/mL
CL [1, 10]: 187.2 (15) mL/min
Cmax [1, 10]: 8.514 (32) ng/mL
Vss [1, 10]: 85.53 (15) L
14C_Total(dn) (14C_Total in dpm/radioactivity dose in dpm), geometric mean ([2]; i.v. 100 μg 14C (Reference, period 1), urine): 0.390
14C-Total urinary excretion ([2]; i.v. 100 μg 14C, period 1, N = 6): 319,000 (19) dpm and 319,000 dpm
Total 14C in urine as percent of administered dose (% 14C_Total) ([2]; i.v. administration): 39%
14C-Total urinary excretion ([2]; oral 100 μg 14C, period 2, N = 8): 320,400 (10) dpm and 320,400 dpm
Total 14C in urine as percent of administered dose (% 14C_Total) ([2]; oral administration): 44%
Compound: ^14C‐ertugliflozin
